From ChEMBL document CHEMBL5247575 (J Med Chem, 2018)

Tested on: Bacteria
Assay: Inhibition of bacteria PDC-3 assessed as half life using nitrocefin as substrate
Conditions: not given

Compound | T1/2
O.O=C(NC1CCNCC1)[C@@H]1CC[C@@H]2CN1C(=O)N2OS(=O)(=O)O [RELEBACTAM] | 12.8 min
NC(=O)[C@@H]1CC[C@@H]2CN1C(=O)N2OS(=O)(=O)[O-].[Na+] [AVIBACTAM SODIUM] | 14.4 min

Tested on: Acinetobacter baumannii
Assay: Synergistic antibacterial activity against Acinetobacter baumannii PR408 producing OXA-24/40 assessed as meropenem MIC at 4 ug/ml by broth microdilution method
Type: functional
Conditions: dose 4 µg/ml

Compound | MIC
O.O=C(NC1CCNCC1)[C@@H]1CC[C@@H]2CN1C(=O)N2OS(=O)(=O)O [RELEBACTAM] | > 16 µg/mL
NC(=O)[C@@H]1CC[C@@H]2CN1C(=O)N2OS(=O)(=O)[O-].[Na+] [AVIBACTAM SODIUM] | > 16 µg/mL

Tested on: Klebsiella pneumoniae
Assay: Synergistic antibacterial activity against Klebsiella pneumoniae 935/1884 producing KPC-3 assessed as cefepime MIC at 4 ug/ml by broth microdilution method
Type: functional
Conditions: dose 4 µg/ml

Compound | MIC
O.O=C(NC1CCNCC1)[C@@H]1CC[C@@H]2CN1C(=O)N2OS(=O)(=O)O [RELEBACTAM] | ≤ 0.12 µg/mL
NC(=O)[C@@H]1CC[C@@H]2CN1C(=O)N2OS(=O)(=O)[O-].[Na+] [AVIBACTAM SODIUM] | ≤ 0.12 µg/mL

Tested on: Klebsiella pneumoniae
Assay: Synergistic antibacterial activity against Klebsiella pneumoniae 972/1910 producing KPC-3 assessed as meropenem MIC at 4 ug/ml by broth microdilution method
Type: functional
Conditions: dose 4 µg/ml

Compound | MIC
O.O=C(NC1CCNCC1)[C@@H]1CC[C@@H]2CN1C(=O)N2OS(=O)(=O)O [RELEBACTAM] | ≤ 0.12 µg/mL
NC(=O)[C@@H]1CC[C@@H]2CN1C(=O)N2OS(=O)(=O)[O-].[Na+] [AVIBACTAM SODIUM] | ≤ 0.12 µg/mL

Tested on: Escherichia coli
Assay: Synergistic antibacterial activity against Escherichia coli DH10B transfected with pBR322-catI-KPC-2 assessed as meropenem MIC at 4 ug/ml by broth microdilution method
Type: functional
Conditions: dose 4 µg/ml
Method in brief: (§1)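 Broth microdilution per CLSI guidelines, using custom frozen panels. […] Each partner drug was also tested alone. MICs were run in triplicate and the modal value is reported.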

Compound | MIC
O.O=C(NC1CCNCC1)[C@@H]1CC[C@@H]2CN1C(=O)N2OS(=O)(=O)O [RELEBACTAM] | ≤ 0.12 µg/mL
NC(=O)[C@@H]1CC[C@@H]2CN1C(=O)N2OS(=O)(=O)[O-].[Na+] [AVIBACTAM SODIUM] | ≤ 0.12 µg/mL

Tested on: Klebsiella pneumoniae
Assay: Antibacterial activity against Klebsiella pneumoniae jefferson 1775 producing OXA-48 by broth microdilution method
Type: functional
Conditions: not given

Compound | MIC
O.O=C(NC1CCNCC1)[C@@H]1CC[C@@H]2CN1C(=O)N2OS(=O)(=O)O [RELEBACTAM] | > 16 µg/mL
NC(=O)[C@@H]1CC[C@@H]2CN1C(=O)N2OS(=O)(=O)[O-].[Na+] [AVIBACTAM SODIUM] | > 16 µg/mL

Tested on: Klebsiella pneumoniae
Assay: Synergistic antibacterial activity against Klebsiella pneumoniae jefferson 1773 producing OXA-181 assessed as cefepime MIC at 4 ug/ml by broth microdilution method
Type: functional
Conditions: dose 4 µg/ml

Compound | MIC
O.O=C(NC1CCNCC1)[C@@H]1CC[C@@H]2CN1C(=O)N2OS(=O)(=O)O [RELEBACTAM] | 4 µg/mL
NC(=O)[C@@H]1CC[C@@H]2CN1C(=O)N2OS(=O)(=O)[O-].[Na+] [AVIBACTAM SODIUM] | 1 µg/mL

Tested on: Acinetobacter baumannii
Assay: Synergistic antibacterial activity against Acinetobacter baumannii PR363 producing OXA-23 assessed as meropenem MIC at 4 ug/ml by broth microdilution method
Type: functional
Conditions: dose 4 µg/ml

Compound | MIC
O.O=C(NC1CCNCC1)[C@@H]1CC[C@@H]2CN1C(=O)N2OS(=O)(=O)O [RELEBACTAM] | > 16 µg/mL
NC(=O)[C@@H]1CC[C@@H]2CN1C(=O)N2OS(=O)(=O)[O-].[Na+] [AVIBACTAM SODIUM] | > 16 µg/mL

Tested on: Klebsiella pneumoniae
Assay: Synergistic antibacterial activity against Klebsiella pneumoniae NY BS producing OXA-232 assessed as cefepime MIC at 4 ug/ml by broth microdilution method
Type: functional
Conditions: dose 4 µg/ml

Compound | MIC
O.O=C(NC1CCNCC1)[C@@H]1CC[C@@H]2CN1C(=O)N2OS(=O)(=O)O [RELEBACTAM] | 2 µg/mL
NC(=O)[C@@H]1CC[C@@H]2CN1C(=O)N2OS(=O)(=O)[O-].[Na+] [AVIBACTAM SODIUM] | 0.5 µg/mL

Tested on: Escherichia coli
Assay: Synergistic antibacterial activity against Escherichia coli DH10B transfected with pBC SK (-) KPC-3 assessed as cefepime MIC at 4 ug/ml by broth microdilution method
Type: functional
Conditions: dose 4 µg/ml

Compound | MIC
O.O=C(NC1CCNCC1)[C@@H]1CC[C@@H]2CN1C(=O)N2OS(=O)(=O)O [RELEBACTAM] | ≤ 0.12 µg/mL
NC(=O)[C@@H]1CC[C@@H]2CN1C(=O)N2OS(=O)(=O)[O-].[Na+] [AVIBACTAM SODIUM] | ≤ 0.12 µg/mL

Tested on: Klebsiella pneumoniae
Assay: Synergistic antibacterial activity against Klebsiella pneumoniae 776/1742 producing KPC-2 assessed as cefepime MIC at 4 ug/ml by broth microdilution method
Type: functional
Conditions: dose 4 µg/ml

Compound | MIC
O.O=C(NC1CCNCC1)[C@@H]1CC[C@@H]2CN1C(=O)N2OS(=O)(=O)O [RELEBACTAM] | 1 µg/mL
NC(=O)[C@@H]1CC[C@@H]2CN1C(=O)N2OS(=O)(=O)[O-].[Na+] [AVIBACTAM SODIUM] | 0.5 µg/mL

Tested on: Acinetobacter baumannii
Assay: Synergistic antibacterial activity against Acinetobacter baumannii PR448 producing OXA-23 assessed as meropenem MIC at 4 ug/ml by broth microdilution method
Type: functional
Conditions: dose 4 µg/ml

Compound | MIC
O.O=C(NC1CCNCC1)[C@@H]1CC[C@@H]2CN1C(=O)N2OS(=O)(=O)O [RELEBACTAM] | > 16 µg/mL
NC(=O)[C@@H]1CC[C@@H]2CN1C(=O)N2OS(=O)(=O)[O-].[Na+] [AVIBACTAM SODIUM] | > 16 µg/mL

Tested on: Klebsiella pneumoniae
Assay: Synergistic antibacterial activity against Klebsiella pneumoniae 1108/1989 producing KPC-3 assessed as meropenem MIC at 4 ug/ml by broth microdilution method
Type: functional
Conditions: dose 4 µg/ml
Method in brief: as §1

Compound | MIC
O.O=C(NC1CCNCC1)[C@@H]1CC[C@@H]2CN1C(=O)N2OS(=O)(=O)O [RELEBACTAM] | ≤ 0.12 µg/mL
NC(=O)[C@@H]1CC[C@@H]2CN1C(=O)N2OS(=O)(=O)[O-].[Na+] [AVIBACTAM SODIUM] | ≤ 0.12 µg/mL

Tested on: Acinetobacter baumannii
Assay: Synergistic antibacterial activity against Acinetobacter baumannii PR359 producing OXA-23 assessed as cefepime MIC at 4 ug/ml by broth microdilution method
Type: functional
Conditions: dose 4 µg/ml

Compound | MIC
O.O=C(NC1CCNCC1)[C@@H]1CC[C@@H]2CN1C(=O)N2OS(=O)(=O)O [RELEBACTAM] | 16 µg/mL
NC(=O)[C@@H]1CC[C@@H]2CN1C(=O)N2OS(=O)(=O)[O-].[Na+] [AVIBACTAM SODIUM] | 16 µg/mL

Biological target: not listed separately
Assay: Binding affinity to bacteria ADC-7 assessed as dissociation constant
Conditions: not given

Compound | Kd
NC(=O)[C@@H]1CC[C@@H]2CN1C(=O)N2OS(=O)(=O)[O-].[Na+] [AVIBACTAM SODIUM] | 90 nM

Tested on: Klebsiella pneumoniae
Assay: Synergistic antibacterial activity against Klebsiella pneumoniae CAV 1543 producing OXA-48 assessed as meropenem MIC at 4 ug/ml by broth microdilution method
Type: functional
Conditions: dose 4 µg/ml

Compound | MIC
O.O=C(NC1CCNCC1)[C@@H]1CC[C@@H]2CN1C(=O)N2OS(=O)(=O)O [RELEBACTAM] | 8 µg/mL
NC(=O)[C@@H]1CC[C@@H]2CN1C(=O)N2OS(=O)(=O)[O-].[Na+] [AVIBACTAM SODIUM] | ≤ 0.12 µg/mL

Tested on: Klebsiella pneumoniae
Assay: Synergistic antibacterial activity against Klebsiella pneumoniae CAV 1636 producing OXA-181 assessed as cefepime MIC at 4 ug/ml by broth microdilution method
Type: functional
Conditions: dose 4 µg/ml

Compound | MIC
O.O=C(NC1CCNCC1)[C@@H]1CC[C@@H]2CN1C(=O)N2OS(=O)(=O)O [RELEBACTAM] | 4 µg/mL
NC(=O)[C@@H]1CC[C@@H]2CN1C(=O)N2OS(=O)(=O)[O-].[Na+] [AVIBACTAM SODIUM] | 0.5 µg/mL

Tested on: Klebsiella pneumoniae
Assay: Synergistic antibacterial activity against Klebsiella pneumoniae 901/1860 producing KPC-3 assessed as meropenem MIC at 4 ug/ml by broth microdilution method
Type: functional
Conditions: dose 4 µg/ml

Compound | MIC
O.O=C(NC1CCNCC1)[C@@H]1CC[C@@H]2CN1C(=O)N2OS(=O)(=O)O [RELEBACTAM] | ≤ 0.12 µg/mL
NC(=O)[C@@H]1CC[C@@H]2CN1C(=O)N2OS(=O)(=O)[O-].[Na+] [AVIBACTAM SODIUM] | ≤ 0.12 µg/mL
